# A selection: hits, their analogues and other compounds. The true share with any hit is near 4%.
# TAAR1 ag: agonists of human TAAR1. AID 624467. activation, % at 3 µM. CHO RD-HGA16 TAAR1, Fluo-8 calcium fluorescence; vehicle wells 0%, saturating PEA agonist 100%. 0.99% of 360,000 active;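 active = activation above the mean activation of all test compounds in the run plus 3 SD, cut at about 38% in these data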
#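 Assay system: CHO-derived RD-HGA16 cells with stable Gα16 and human TAAR1; timing: 17-24 h seeding, 75 min 37 °C dye, 30 min RT; read-out: % activation from peak over basal fluorescence ratio, DMSO-to-PEA scaled; measured by: kinetic Fluo-8 calcium fluorescence; benchmarks: low control DMSO, high control PEA (EC100); doses: 3 µM single concentration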
# MPTP block: inhibitors of mitochondrial permeability transition pore; inhibition, % at 10 µM; isolated mouse mitochondria, Ca2+ swelling absorbance, 30 min; AID 602449; 1.4% of 360,000 active;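 active = inhibition of 50% or more, scaled per plate between neutral and stimulator controls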;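 also: 0% = DMSO wells given calcium and 100% = 1 mM EGTA wells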
# GPR7 antagonist: human neuropeptides B/W receptor 1 antagonism; 1.1% of 290,000 active; GPR7-expressing cells, fluorescence antagonist assay; AID 1861; inhibition, % at 4.4 µM; P48145; in the data active = inhibition above about 16%, passing the limit was not always enough;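 also: cells stimulated with the agonist NPW; 0% = agonist with vehicle and 100% = vehicle without agonist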
# DAGLB inh: diacylglycerol lipase beta (human) inhibition | AID 504411 | Q8NCG7 | HEK293T DAGLB membrane lysate, EnzChek fluorogenic substrate | inhibition, % at 5.17 µM | 0.059% of 340,000 active; in the data active = inhibition above about 34%;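 also: 0% = enzyme with vehicle and 100% = wells lacking enzyme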
# Target sequence (Q8NCG7 whole entry, looked up): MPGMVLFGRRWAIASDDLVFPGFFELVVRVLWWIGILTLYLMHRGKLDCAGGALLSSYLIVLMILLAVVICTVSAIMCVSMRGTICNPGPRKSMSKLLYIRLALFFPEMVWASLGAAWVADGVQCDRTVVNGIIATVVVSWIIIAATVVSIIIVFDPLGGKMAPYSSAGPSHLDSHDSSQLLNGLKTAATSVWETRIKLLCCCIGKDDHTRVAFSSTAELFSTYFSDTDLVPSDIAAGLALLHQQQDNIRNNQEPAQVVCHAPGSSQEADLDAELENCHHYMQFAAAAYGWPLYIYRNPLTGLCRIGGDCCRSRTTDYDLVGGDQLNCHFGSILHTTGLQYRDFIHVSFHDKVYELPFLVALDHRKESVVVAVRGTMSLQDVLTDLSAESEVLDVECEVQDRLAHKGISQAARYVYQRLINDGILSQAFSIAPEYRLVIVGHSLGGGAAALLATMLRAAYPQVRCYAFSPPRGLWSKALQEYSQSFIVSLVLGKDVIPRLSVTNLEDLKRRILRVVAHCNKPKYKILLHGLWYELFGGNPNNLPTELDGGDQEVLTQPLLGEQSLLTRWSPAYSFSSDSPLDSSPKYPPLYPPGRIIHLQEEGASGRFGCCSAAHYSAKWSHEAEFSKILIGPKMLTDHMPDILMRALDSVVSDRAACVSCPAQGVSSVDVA
# TAAR1 antagonist: antagonists of human TAAR1 | Q96RJ0 | CHO RD-HGA16 TAAR1, Fluo-8 calcium fluorescence, antagonist | inhibition, % at 3 µM | 1.5% of 360,000 active;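 active = inhibition above a per-plate cutoff, the mean inhibition of test compounds on that plate plus 3 SD, cut at about 49% in these data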;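 also: 0% = DMSO plus EC80 beta-PEA response and 100% = DMSO alone without agonist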
#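 Assay system: CHO-derived RD-HGA16 cells stably expressing human TAAR1 plus Gα16. Timing: 140 s kinetic read after compound, 140 s after agonist. Technique: kinetic Fluo-8 calcium fluorescence measurement. Measure: % inhibition of agonist calcium response.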
# nonsel antag count: nonselective antagonist in TAAR1 antagonist counter-screen. inhibition, % at 3 µM. 77% of 2,400 active. shares compounds with TAAR1 antagonist. AID 651780. counterscreen cell line, calcium fluorescence, antagonist mode; in the data active = inhibition above about 22%;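 also: CHO-Ga16 host cells stimulated with ATP at an EC80 level; 0% = agonist EC80 plus vehicle and 100% = vehicle without agonist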
# TAAR1 antag conf: confirmation of human TAAR1 antagonists; AID 651785; 40% of 2,400 active; TAAR1-expressing cells, fluorescence antagonist read-out; shares compounds with TAAR1 antagonist; inhibition, % at 3 µM; in the data active = inhibition above about 49%;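 also: CHO-Ga16 host cells challenged with agonist PEA near its EC80; 0% = agonist at EC80 plus vehicle and 100% = vehicle with no agonist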
# Ga16 nonsel ag: counter-screen for TAAR1 antagonists: nonselective Ga16 agonists; shares compounds with TAAR1 antagonist; Ga16-expressing cells, calcium fluorescence, agonist counterscreen; activation, % at 3 µM; 18% of 2,400 active; AID 651953; in the data active = activation above about 12%;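 also: 0% = vehicle wells and 100% = saturating stimulus response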
# TAAR1 ag count: TAAR1 agonism, antagonist counter-screen | shares compounds with TAAR1 antagonist | hTAAR1 cell line, fluorescence activation, agonist mode | activation, % at 3 µM | 2% of 2,400 active | AID 651955; in the data active = activation above about 37%;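 also: CHO cells stably expressing TAAR1 with calcium dye readout; 0% = DMSO vehicle and 100% = full agonist response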
# * hit, by the source's call; x = no result given.
SMILES,TAAR1 ag,MPTP block,GPR7 antagonist,DAGLB inh,TAAR1 antagonist,nonsel antag count,TAAR1 antag conf,Ga16 nonsel ag,TAAR1 ag count
Cc1ccc(-c2nc3cccnc3s2)cc1NS(=O)(=O)c1ccc2c(c1)OCCO2,9,0,5,-3,59*,30*,37,7,2
COc1ccc2nc(C)cc(SCC(=O)NNC(=O)COc3cccc4ccccc34)c2c1,19,2,-2,-2,71*,46*,56*,9,8
COc1ccccc1-n1c(C)c2c(OC)cccc(=O)c2c1C,23,3,-12,2,5,x,x,x,x
O=C(CSCC(=O)N1CCCc2ccccc21)Nc1nc(-c2ccccc2)cs1,0,1,-12,-4,51*,29*,34,3,3
Cc1ccccc1-c1cc2nc(NCc3ccc(N(C)C)cc3)n(C)c(=O)c2s1,-1,2,x,x,4,x,x,x,x
COC(=O)[C@]12CCCCC=C1N(CCC1=CCCCC1)C(=O)[C@H](CC(=O)N1CCC(c3ccccc3)CC1)C2,-1,0,x,x,7,x,x,x,x
Cc1cc(-c2ccc(C)c(S(=O)(=O)NCCCN3CCN(c4ccccc4)CC3)c2)on1,8,3,-2,1,14,x,x,x,x
CCOc1cc(C(=S)N2CCOCC2)ccc1OC(=O)c1cccc(C)c1,9,0,-5,2,66*,31*,48,5,1
C#CCOc1ccccc1C(=O)NNc1ccc([N+](=O)[O-])cc1[N+](=O)[O-],2,x,x,x,19,x,x,x,x
Cc1ccc(NC(=O)c2ccc(-n3cccn3)c([N+](=O)[O-])c2)cc1,12,8,-7,0,21,x,x,x,x
CCC1(c2ccc(F)cc2)NC(=O)N(CC(=O)Nc2ccccc2C)C1=O (centres undefined),22,-2,8,-1,13,x,x,x,x
COc1ccc(O)c(/C=N/Nc2nc(Nc3ccccc3)nc(-n3nc(C)cc3C)n2)c1,13,-2,-3,5,59*,37*,47,7,2
COc1ccc2sc(-c3ccc(S(C)(=O)=O)cc3)c(C(=O)NCCCN3CCCC3=O)c2c1,15,-2,x,-3,49*,31*,43,7,6
COc1ccc([C@H]2CC(=O)C=C(c3ccccc3Oc3ccccc3)C2)cc1,8,-2,x,-6,50*,11,17,1,2
CCOC(=O)c1cn(CC#N)c2cc(F)c(F)cc2c1=O,3,-1,-5,2,-5,x,x,x,x
Cc1cc(C)c(S(=O)(=O)NCCc2ccncc2)c(C)c1,1,0,7,-5,4,x,x,x,x
CCCCCCC(=O)N(O)C1CC(=O)N(c2ccc(Br)cc2)C1=O (centres undefined),-4,2,-14,4,106*,12,13,2,1
CCOc1cc(/C=C/C(=O)NCCc2ccc(S(N)(=O)=O)cc2)ccc1OCC(C)C,6,3,-7,0,76*,25*,39,5,1
Cc1ccc2cc(NC(=O)c3ccc(C(C)(C)C)cc3)ccc2n1,13,0,-33,-3,58*,25*,42,7,3
CC1(C)C(=O)Nc2ccccc2N1C(=O)COC(=O)/C=C/c1ccc(OC(F)F)cc1,21,1,x,4,57*,31*,46,12*,10
O=C(COc1ccc(/C=N/NC(=O)c2ccccc2O)cc1)Nc1ccc([N+](=O)[O-])cc1,10,6,-2,-2,63*,29*,45,10,8
Cc1ccc(-c2cc(C(=O)N(C)CC(=O)Nc3ccccc3Br)c3ccccc3n2)o1,14,-2,x,0,66*,34*,50*,12*,13
O=C(N/N=C/c1c(O)ccc2ccccc12)c1cccnc1,16,1,23,-4,3,x,x,x,x
CCOC(=O)C1CCN(C(=O)CNC(=O)c2nn(-c3ccc(OC)c(Cl)c3)c(=O)c3ccccc23)CC1,13,-2,0,1,61*,28*,42,7,6
COc1ccc(CNC(=O)/C=C/[C@H]2O[C@@H](n3ccc(=O)[nH]c3=O)[C@H](O)[C@@H]2O)cc1,2,0,x,x,-2,x,x,x,x
SMILES,TAAR1 ag,MPTP block,GPR7 antagonist,DAGLB inh,TAAR1 antagonist,nonsel antag count,TAAR1 antag conf,Ga16 nonsel ag,TAAR1 ag count
O=C(NCc1ccco1)c1cc(-c2cccs2)nc2ccccc12,12,0,-2,-4,62*,27*,42,6,3
CCCCn1c(N)c(N(CCC(C)C)C(=O)c2c(CC)noc2C)c(=O)[nH]c1=O,1,1,x,-6,-5,x,x,x,x
COc1ccc(-c2csc(NC(=O)CN3C(=O)C4CCCCC4C3=O)n2)cc1OC (centres undefined),17,2,-9,4,52*,24*,36,13*,16
Cc1ccc(CSc2ccc3nnc(-c4ccccn4)n3n2)cc1,2,3,-2,-2,61*,25*,35,6,6
Cc1ccc(NC(=O)C(C)c2ccc(-c3ccccc3)c(F)c2)c(C)c1 (centres undefined),19,4,-3,-23,54*,18,22,3,4
O=C(COc1cccc2cccnc12)N/N=C/c1cccn1-c1ccc(F)cc1,18,9,-6,2,53*,25*,48,7,4
CC(CCl)n1c(=O)c2ccccc2n1C(=O)c1ccccc1 (centres undefined),5,0,x,x,-39,x,x,x,x
COC(=O)C1=C(C)N(Cc2ccccc2C(F)(F)F)C(=NCc2ccc(OC)cc2)NC1c1ccccc1 (centres undefined),15,x,x,x,13,x,x,x,x
Cc1ccccc1CSCCC(=O)NCCC1=CCCCC1,7,7,-2,-4,53*,8,39,3,5
Cn1cncc1C#Cc1c(-c2ccc(S(C)(=O)=O)cc2)sc2ccccc12,11,-2,x,-1,61*,32*,35,6,1
O=C(CCCN1CCC(O)(c2cccc(C(F)(F)F)c2)CC1)c1ccc(F)cc1,15,4,x,1,14,x,x,x,x
FC(F)Oc1ccc(-c2csc(=Nc3cccnc3)n2CC2CCCO2)cc1 (centres undefined),13,4,7,4,57*,37*,44,8,6
Cc1nn(CCc2nn[nH]n2)c2nc(-c3ccc(Br)cc3)cc(C(F)(F)F)c12,2,27,-9,14,71*,16,33,2,-4
Cc1ccc(NC(=O)/C(C#N)=N/Nc2ccc(C(=O)O)cc2)c(C)c1,1,1,7,1,-13,x,x,x,x

# High-throughput results (PubChem)
